Results on 15 compounds are retold here after ChEMBL document CHEMBL3091458, “Design, synthesis, and biological evaluation of 1,2,4-triazole bearing 5-substituted biphenyl-2-sulfonamide derivatives as potential antihypertensive candidates” (Bioorg Med Chem, 2013).

A short description of series [1]: Displacement of [125I]-Ang-2 from AT2 receptor in porcine myometrial membranes after 1.5 hrs. It is filed as cell membranes, Sus scrofa. In short, it runs like this: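 Membranes were made from porcine uteri (myometrium). AT1 binding was blocked by adding losartan. [125I]Ang II binding ran in 50 mM Tris-HCl pH 7.4 with 100 mM NaCl, 10 mM MgCl2, 1 mM EDTA, 0.025% bacitracin and 0.2% BSA, at 25 °C for 1.5 h. Bound ligand was caught on GF/C filters, washed with cold Tris and gamma-counted. IC50 was the concentration displacing 50% of specific binding. Run in triplicate.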
Background: Loss of bound radioactivity is the signal in a displacement assay; it reports binding, not function.

Series [2] is described as follows: Displacement of [125I]-Ang-2 from AT1 receptor in rat liver membranes after 1.5 hrs. It is filed as cell membranes, Membrane.
Series [3] concerns Rattus norvegicus. Put plainly: Toxicity in renal spontaneously hypertensive rat model assessed as reduction of heart rate at 20 mg/kg, po measured at 4 hrs by tail-cuff method relative to control. It is filed as organism-based. More on the design: dose 20 mg/kg, route oral. To be noted: in vivo. The method in brief:
(§1)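 Spontaneously hypertensive rats were dosed orally with the test agent at 20 mg/kg, with a saline-dosed control group. SAP, DAP, MAP and heart rate were recorded before dosing and at 1, 2, 4, 6 and 8 h after. Change was taken as the post-dose value minus the pre-dose value. Significance was judged against the control at p < 0.1 and p < 0.05.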

Series [4] relates to Rattus norvegicus. Description: Antihypertensive activity in renal spontaneously hypertensive rat model assessed as reduction of mean arterial pressure at 20 mg/kg, po measured at 4 hrs by tail-cuff method relative to control. It is filed as functional, Artery. The method in brief: as §1
The test system of series [5] is Rattus norvegicus. Description: Antihypertensive activity in renal spontaneously hypertensive rat model assessed as reduction of mean arterial pressure at 20 mg/kg, po measured at 6 hrs by tail-cuff method relative to control. It is filed as functional, Artery. The method in brief:
as §1

In series [6] the test system is Rattus norvegicus. Put plainly: Toxicity in renal spontaneously hypertensive rat model assessed as reduction of heart rate at 20 mg/kg, po measured at 6 hrs by tail-cuff method relative to control. It is filed as organism-based. Also on record: dose 20 mg/kg, route oral. The conditions noted are these: in vivo. In short, it runs like this:
as §1

For series [7], the system named is Rattus norvegicus. Put plainly: Antihypertensive activity in renal spontaneously hypertensive rat model assessed as reduction of systolic arterial pressure at 20 mg/kg, po measured at 2 hrs by tail-cuff method relative to control. It is filed as functional, Artery. In short, it runs like this: as §1
The test system of series [8] is Rattus norvegicus. Put plainly: Antihypertensive activity in renal spontaneously hypertensive rat model assessed as reduction of mean arterial pressure at 20 mg/kg, po measured at 1 hr by tail-cuff method relative to control. It is filed as functional, Artery. The method in brief: as §1
Series [9] has as its system Rattus norvegicus. Put plainly: Antihypertensive activity in renal spontaneously hypertensive rat model assessed as reduction of systolic arterial pressure at 20 mg/kg, po measured at 4 hrs by tail-cuff method relative to control. It is filed as functional, Artery. In short, it runs like this:
as §1

Series [10] concerns Rattus norvegicus. Put plainly: Toxicity in renal spontaneously hypertensive rat model assessed as reduction of heart rate at 20 mg/kg, po measured at 1 hr by tail-cuff method relative to control. It is filed as organism-based. More on the design: dose 20 mg/kg, route oral. The conditions noted are these: in vivo. The method in brief:
as §1

In series [11] the test system is Rattus norvegicus. Description: Antihypertensive activity in renal spontaneously hypertensive rat model assessed as reduction of systolic arterial pressure at 20 mg/kg, po measured at 8 hrs by tail-cuff method relative to control. It is filed as functional, Artery. The method in brief: as §1
Series [12] relates to Rattus norvegicus. Put plainly: Antihypertensive activity in renal spontaneously hypertensive rat model assessed as reduction of systolic arterial pressure at 20 mg/kg, po measured at 1 hr by tail-cuff method relative to control. It is filed as functional, Artery. In short, it runs like this:
as §1

Series [13] relates to Rattus norvegicus. Description: Toxicity in renal spontaneously hypertensive rat model assessed as reduction of heart rate at 20 mg/kg, po measured at 2 hrs by tail-cuff method relative to control. It is filed as organism-based. To be noted: in vivo. More on the design: dose 20 mg/kg, route oral. The method in brief:
as §1

In series [14] the test system is Rattus norvegicus. Description: Antihypertensive activity in renal spontaneously hypertensive rat model assessed as reduction of diastolic arterial pressure at 20 mg/kg, po measured at 1 hr by tail-cuff method relative to control. It is filed as functional, Artery. In short, it runs like this: as §1
Series [15] relates to Rattus norvegicus. Description: Toxicity in renal spontaneously hypertensive rat model assessed as reduction of heart rate at 20 mg/kg, po measured at 8 hrs by tail-cuff method relative to control. It is filed as organism-based. Also on record: dose 20 mg/kg, route oral. To be noted: in vivo. In short, it runs like this: as §1
The subject of series [16] is Rattus norvegicus. Description: Antihypertensive activity in renal spontaneously hypertensive rat model assessed as reduction of diastolic arterial pressure at 20 mg/kg, po measured at 6 hrs by tail-cuff method relative to control. It is filed as functional, Artery. In short, it runs like this: as §1
Series [17] relates to Rattus norvegicus. Description: Antihypertensive activity in renal spontaneously hypertensive rat model assessed as reduction of mean arterial pressure at 20 mg/kg, po measured at 8 hrs by tail-cuff method relative to control. It is filed as functional, Artery. In short, it runs like this:
as §1

Series [18] concerns Rattus norvegicus. Description: Antihypertensive activity in renal spontaneously hypertensive rat model assessed as reduction of diastolic arterial pressure at 20 mg/kg, po measured at 8 hrs by tail-cuff method relative to control. It is filed as functional, Artery. In short, it runs like this: as §1
In series [19] the test system is Rattus norvegicus. Put plainly: Antihypertensive activity in renal spontaneously hypertensive rat model assessed as reduction of mean arterial pressure at 20 mg/kg, po measured at 2 hrs by tail-cuff method relative to control. It is filed as functional, Artery. The method in brief: as §1
For series [20], the system named is Rattus norvegicus. Description: Antihypertensive activity in renal spontaneously hypertensive rat model assessed as reduction of diastolic arterial pressure at 20 mg/kg, po measured at 4 hrs by tail-cuff method relative to control. It is filed as functional, Artery. The method in brief:
as §1

The test system of series [21] is Rattus norvegicus. Description: Antihypertensive activity in renal spontaneously hypertensive rat model assessed as reduction of diastolic arterial pressure at 20 mg/kg, po measured at 2 hrs by tail-cuff method relative to control. It is filed as functional, Artery. In short, it runs like this:
as §1

Series [22] concerns Rattus norvegicus. Description: Antihypertensive activity in renal spontaneously hypertensive rat model assessed as reduction of systolic arterial pressure at 20 mg/kg, po measured at 6 hrs by tail-cuff method relative to control. It is filed as functional, Artery. The method in brief:
as §1

pIC50: −log10 of the molar value.

A word on the pIC50: it is the negative decadic logarithm of the IC50, by convention in mol/L. As to `Cc1ccc(S(=O)(=O)NC(=O)OCc2ccccc2)c(-c2ccc(Cn3cncn3)cc2)c1`, the negative logarithm of the IC50 (pIC50) in series [1] and in series [2] was less than 5.00 each time.
On to `CCOC(=O)NS(=O)(=O)c1ccc(C)cc1-c1ccc(Cn2cncn2)cc1`, for which the pIC50 in [1] was 7.19; in [2], less than 5.00.
In the same order, the values of `CCCCOC(=O)NS(=O)(=O)c1ccc(CC(C)C)cc1-c1ccc(NC)cc1` are less than 5.00 and less than 5.00.
With `CCCCC(=O)NS(=O)(=O)c1ccc(C)cc1-c1ccc(Cn2cncn2)cc1`, the values for the pIC50 in [1] and in series [2] were 6.97 and less than 5.00, respectively.
The matching figures for `CCOC(=O)NS(=O)(=O)c1ccc(CN(CC)CC)cc1-c1ccc(Cn2cncn2)cc1`: 6.93 and less than 5.00.
In the same order, the values of `COc1ccc(S(=O)(=O)NC(=O)OC(C)(C)C)c(-c2ccc(Cn3cncn3)cc2)c1` are 6.77 and less than 5.00.
The matching figures for `CC(C)Cc1ccc(S(=O)(=O)NC(=O)OC(C)(C)C)c(-c2ccc(Cn3cncn3)cc2)c1`: 7.26 and less than 5.00.
With `CCCCOC(=O)NS(=O)(=O)c1ccc(CC(C)C)cc1-c1ccc(NCCC)cc1`, the pIC50 in series [1] and in [2] was less than 5.00 throughout.
With `CCCCOC(=O)NS(=O)(=O)c1ccc(CC(C)C)cc1-c1ccc(Cn2cncn2)cc1`, the Activity in the series on Rattus norvegicus [3] was -14.53 bpm; with Rattus norvegicus [4] it was -14.16 mmHg; with Rattus norvegicus [5], -21.88 mmHg; in the series on Rattus norvegicus [6], -16.69 bpm; in the series with Rattus norvegicus [7] it was -4.26 mmHg; in the series with Rattus norvegicus [8] it was 4.43 mmHg. The Activity was -14.29 mmHg in the series on Rattus norvegicus [9]; 7.25 bpm with Rattus norvegicus [10]; -15.22 mmHg with Rattus norvegicus [11]; -7.25 mmHg in the series on Rattus norvegicus [12]; -5.02 bpm in the series with Rattus norvegicus [13]; 4.93 mmHg in the series on Rattus norvegicus [14]. In addition, the Activity with Rattus norvegicus [15] is -14.33 bpm; in the series on Rattus norvegicus [16], -21.36 mmHg; in the series with Rattus norvegicus [17], -15.09 mmHg; in the series with Rattus norvegicus [18] it was -14.1 mmHg; in the series with Rattus norvegicus [19] it was -4.78 mmHg; in the series on Rattus norvegicus [20], -12.32 mmHg. The Activity in the series on Rattus norvegicus [21] is listed as -3.55 mmHg; with Rattus norvegicus [22], -20.94 mmHg. The figures for the pIC50 in series [1] and in series [2] were 9.40 and less than 5.00, respectively.
On to `CCCCOC(=O)NS(=O)(=O)c1ccc(C)cc1-c1ccc(Cn2cncn2)cc1`, for which the pIC50 in [1] is 7.80; in [2], less than 5.00.
The matching figures for `CCN(CC)Cc1ccc(S(=O)(=O)NC(=O)OCc2ccccc2)c(-c2ccc(Cn3cncn3)cc2)c1`: less than 5.00 and less than 5.00.
In the case of `CCCCC(=O)NS(=O)(=O)c1ccc(OC)cc1-c1ccc(Cn2cncn2)cc1`, the pIC50 is 7.00 in [1] and less than 5.00 in series [2].
In the same order, the values of `CCCCOC(=O)NS(=O)(=O)c1ccc(CN(CC)CC)cc1-c1ccc(Cn2cncn2)cc1` are 8.00 and less than 5.00.
As for `CCCCOC(=O)NS(=O)(=O)c1ccc(CC(C)C)cc1-c1ccc(NCC)cc1`, the pIC50 in series [1] and in series [2] was less than 5.00 throughout.
With `Cc1cc(Cn2cnc3c2C[C@@H](C(=O)O)N(C(=O)C(c2ccccc2)c2ccccc2)C3)ccc1N(C)C`, the values for the pIC50 in [1] and in [2] were 7.54 and less than 5.00, respectively.
